Laboratory results from ChEMBL document CHEMBL2029249, “N-Methyl-3-(tetrahydro-2H-pyran-4-yl)-2,3,4,9-tetrahydro-1H-carbazole-6-carboxamides as a novel class of cannabinoid receptors agonists with low CNS penetration” (Bioorg Med Chem Lett, 2012).
In brackets after ≈: the same amount, converted by molar mass.

What was measured:
Cannabinoid receptor 1 [1] = biological target: T1, Cannabinoid receptor 1 (Homo sapiens, UniProt P21554); assay: Agonist activity at human CB1 receptor expressed in HEK293 cells assessed as [35S]GTPgamma binding; assay type: functional, cell-based
T1 sequence (P21554 whole entry): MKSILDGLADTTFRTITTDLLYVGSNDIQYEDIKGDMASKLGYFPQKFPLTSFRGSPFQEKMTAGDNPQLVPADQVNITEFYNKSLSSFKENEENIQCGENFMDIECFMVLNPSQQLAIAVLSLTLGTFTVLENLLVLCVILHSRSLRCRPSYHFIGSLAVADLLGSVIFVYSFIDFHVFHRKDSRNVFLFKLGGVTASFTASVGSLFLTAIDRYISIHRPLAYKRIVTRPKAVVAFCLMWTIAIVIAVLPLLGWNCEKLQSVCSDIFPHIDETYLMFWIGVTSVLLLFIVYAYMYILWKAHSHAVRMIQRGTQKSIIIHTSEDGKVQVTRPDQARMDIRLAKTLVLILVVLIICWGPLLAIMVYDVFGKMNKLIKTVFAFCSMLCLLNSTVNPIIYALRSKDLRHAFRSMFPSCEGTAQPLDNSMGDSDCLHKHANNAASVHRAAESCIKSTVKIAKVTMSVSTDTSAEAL

[2] = Ratio of drug level in brain to plasma in rat by microdialysis assay
[3] = Intrinsic clearance in human liver microsomes at 1 uM in presence of NADPH; assay type: ADME, Microsome; details: read-out: CLH
Cannabinoid receptor 1 [4] = biological target: T1, Cannabinoid receptor 1; assay: Agonist activity at human CB1 receptor expressed in HEK293 cells assessed as [35S]GTPgamma binding relative to WIN55212-2; assay type: functional, cell-based
How it was run: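 GTPγ35S binding on membranes from HEK293 EBNA cells stably transfected with cloned human CB1; Emax relative to WIN55,212-2 as reference agonist; means of at least three measurements.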

[5] = Thermodynamic solubility of the compound at pH 7.4; details: buffer
[6] = Apparent permeability from apical to basal side of human Caco2 cells at 10 uM; details: Caco-2
[7] = biological target: Voltage-gated inwardly rectifying potassium channel KCNH2 (Homo sapiens, UniProt Q12809)
Sequence of Voltage-gated inwardly rectifying potassium channel KCNH2 (Q12809 whole entry): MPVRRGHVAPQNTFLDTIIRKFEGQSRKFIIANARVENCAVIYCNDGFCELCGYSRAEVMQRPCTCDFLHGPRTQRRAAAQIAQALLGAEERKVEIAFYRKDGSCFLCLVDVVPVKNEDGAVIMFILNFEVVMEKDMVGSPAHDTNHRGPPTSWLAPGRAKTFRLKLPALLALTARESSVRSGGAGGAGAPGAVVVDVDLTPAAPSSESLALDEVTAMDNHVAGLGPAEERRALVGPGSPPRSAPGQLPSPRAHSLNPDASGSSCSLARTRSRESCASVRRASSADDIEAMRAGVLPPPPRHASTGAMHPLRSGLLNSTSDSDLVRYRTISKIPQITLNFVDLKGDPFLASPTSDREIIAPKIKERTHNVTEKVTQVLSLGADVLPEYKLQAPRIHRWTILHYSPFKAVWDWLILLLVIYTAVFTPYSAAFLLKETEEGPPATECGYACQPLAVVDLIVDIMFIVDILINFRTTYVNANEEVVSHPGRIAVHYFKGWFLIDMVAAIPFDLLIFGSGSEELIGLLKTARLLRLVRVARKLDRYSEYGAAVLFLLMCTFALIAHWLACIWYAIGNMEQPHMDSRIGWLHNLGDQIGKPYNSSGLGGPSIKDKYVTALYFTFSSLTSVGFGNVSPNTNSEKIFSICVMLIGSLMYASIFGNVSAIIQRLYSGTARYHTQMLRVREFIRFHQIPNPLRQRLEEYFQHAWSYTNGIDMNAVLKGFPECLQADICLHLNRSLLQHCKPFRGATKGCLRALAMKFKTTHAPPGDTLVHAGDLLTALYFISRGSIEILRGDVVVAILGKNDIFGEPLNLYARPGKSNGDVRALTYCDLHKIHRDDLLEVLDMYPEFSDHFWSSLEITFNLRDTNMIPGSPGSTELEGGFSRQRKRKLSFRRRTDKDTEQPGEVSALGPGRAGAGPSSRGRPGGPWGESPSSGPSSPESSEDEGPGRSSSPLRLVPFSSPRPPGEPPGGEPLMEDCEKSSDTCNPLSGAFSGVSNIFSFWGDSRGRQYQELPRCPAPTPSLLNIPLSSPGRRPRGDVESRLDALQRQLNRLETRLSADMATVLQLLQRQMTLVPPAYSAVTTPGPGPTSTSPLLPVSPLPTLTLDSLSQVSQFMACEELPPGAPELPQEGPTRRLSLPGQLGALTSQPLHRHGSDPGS

Cannabinoid receptor 1 [8] = biological target: T1, Cannabinoid receptor 1; assay: Displacement of [3H]CP55940 from human CB1 receptor expressed in HEK293 cells; assay type: cell-based
Cannabinoid receptor 2 = Cannabinoid receptor 2 (Homo sapiens, UniProt P34972); assay: Binding affinity to human CB2 receptor
Sequence of Cannabinoid receptor 2 (P34972 whole entry): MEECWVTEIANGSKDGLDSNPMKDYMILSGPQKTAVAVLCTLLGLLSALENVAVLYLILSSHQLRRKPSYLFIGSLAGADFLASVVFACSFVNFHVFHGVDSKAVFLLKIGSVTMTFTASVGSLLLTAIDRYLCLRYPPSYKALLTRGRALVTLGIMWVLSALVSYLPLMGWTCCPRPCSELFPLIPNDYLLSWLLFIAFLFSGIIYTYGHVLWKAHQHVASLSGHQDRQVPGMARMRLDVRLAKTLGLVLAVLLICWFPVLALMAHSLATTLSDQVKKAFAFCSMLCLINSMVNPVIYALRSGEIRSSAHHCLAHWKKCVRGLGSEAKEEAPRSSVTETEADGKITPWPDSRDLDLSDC

SMILES | EC50 (Cannabinoid receptor 1 [1]) [µM] | Kp [2] | microsomal CLint at 1 µM [3] [µL/min/mg] | Emax (Cannabinoid receptor 1 [4]) [%] | solubility thermodynamic [5] [µM] | Papp A→B at 10 µM [6] [×10⁻⁶ cm/s] | IC50 [7] [µM] | Ki (Cannabinoid receptor 1 [8]) [µM] | Ki (Cannabinoid receptor 2) [µM]
CCN(CC(=O)NCCF)C(=O)c1ccc2c(c1)c1c(n2C)CC[C@@H](C2CCOCC2)C1 | 0.0098 | 0.068 | 33 | 107 | 71 (≈ 31.5 µg/mL) | – | – | – | –
CN(C(=O)c1ccc2c(c1)c1c(n2C)CC[C@@H](C2CCOCC2)C1)[C@H](CO)CCC(=O)NCCF | – | 0.025 | 27 | 118 | 1310 (≈ 639 µg/mL) | 0.11 | > 33 | – | –
CN(CCCC(=O)NC1CC1)C(=O)c1ccc2c(c1)c1c(n2C)CCC(C2CCOCC2)C1 (configuration not stated) | – | – | 73 | 113 | 444 (≈ 201 µg/mL) | – | – | – | –
CN(CCC(=O)NC1CC1)C(=O)c1ccc2c(c1)c1c(n2C)CCC(C2CCOCC2)C1 (configuration not stated) | – | – | – | – | 523 (≈ 229 µg/mL) | – | – | – | –
CCNC(=O)CC[C@@H](CO)N(C)C(=O)c1ccc2c(c1)c1c(n2C)CC[C@@H](C2CCOCC2)C1 | – | 0.011 | 21 | 126 | – | – | – | – | –
CCN(CC(=O)NC1CC1)C(=O)c1ccc2c(c1)c1c(n2C)CCC(C2CCOCC2)C1 (racemic) | – | – | 53 | 106 | 36 (≈ 15.8 µg/mL) | – | – | – | –
CNC(=O)CCCN(C)C(=O)c1ccc2c(c1)c1c(n2C)CCC(C2CCOCC2)C1 (racemic) | – | – | 27 | 121 | 1550 (≈ 660 µg/mL) | – | – | – | –
CCS(=O)(=O)n1c2c(c3cc(C(=O)N4CCC(C)CC4)ccc31)CN(C1CCOCC1)CC2 | – | 0.07 | – | 120 | > 1030 | 13 | – | – | –
CN(CCCC(=O)NCC#N)C(=O)c1ccc2c(c1)c1c(n2C)CC[C@@H](C2CCOCC2)C1 | – | – | 42 | 110 | 300 (≈ 135 µg/mL) | – | – | – | –
CN(CC(=O)NC1CC1)C(=O)c1ccc2c(c1)c1c(n2C)CC[C@H](C2CCOCC2)C1 | 0.446 | – | 38 | 111 | 63 (≈ 26.7 µg/mL) | – | – | 0.177 | 0.0491
CONC(=O)CCCN(C)C(=O)c1ccc2c(c1)c1c(n2C)CC[C@@H](C2CCOCC2)C1 | – | – | 36 | 104 | 1330 (≈ 587 µg/mL) | – | > 33 | – | –
CCCCCOc1ccc(C(=O)c2cccc3ccccc23)c2ccccc12 | – | 0.29 | – | 112 | – | – | – | – | –
CN(CC(=O)NC1CC1)C(=O)c1ccc2c(c1)c1c(n2C)CCC(C2CCOCC2)C1 (racemic) | – | – | 37 | 121 | 108 (≈ 45.7 µg/mL) | – | – | – | 0.0263
